# Source: PubChem BioAssay
# Most compounds without a hit are left out; they make up all but 2.6% or so of the library.
# Cl transport mod: modulates chloride dependent transport by human KCC2; Q9H2X9; KCC2 cells, thallium flux FluoZin-2 fluorescence; B-score of Tl+ flux slope (higher = more flux/activation; lower = inhibition) at 10 µM; 190,000 compounds, 2.2% hits;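 active = thallium flux slope and its plate-corrected score both differing from the plate sample mean at a set confidence after two filtering rounds, in either direction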;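 also: slope of fluorescence scaled to starting intensity during 10 to 20 s after thallium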
# Target sequence (Q9H2X9 whole entry, looked up): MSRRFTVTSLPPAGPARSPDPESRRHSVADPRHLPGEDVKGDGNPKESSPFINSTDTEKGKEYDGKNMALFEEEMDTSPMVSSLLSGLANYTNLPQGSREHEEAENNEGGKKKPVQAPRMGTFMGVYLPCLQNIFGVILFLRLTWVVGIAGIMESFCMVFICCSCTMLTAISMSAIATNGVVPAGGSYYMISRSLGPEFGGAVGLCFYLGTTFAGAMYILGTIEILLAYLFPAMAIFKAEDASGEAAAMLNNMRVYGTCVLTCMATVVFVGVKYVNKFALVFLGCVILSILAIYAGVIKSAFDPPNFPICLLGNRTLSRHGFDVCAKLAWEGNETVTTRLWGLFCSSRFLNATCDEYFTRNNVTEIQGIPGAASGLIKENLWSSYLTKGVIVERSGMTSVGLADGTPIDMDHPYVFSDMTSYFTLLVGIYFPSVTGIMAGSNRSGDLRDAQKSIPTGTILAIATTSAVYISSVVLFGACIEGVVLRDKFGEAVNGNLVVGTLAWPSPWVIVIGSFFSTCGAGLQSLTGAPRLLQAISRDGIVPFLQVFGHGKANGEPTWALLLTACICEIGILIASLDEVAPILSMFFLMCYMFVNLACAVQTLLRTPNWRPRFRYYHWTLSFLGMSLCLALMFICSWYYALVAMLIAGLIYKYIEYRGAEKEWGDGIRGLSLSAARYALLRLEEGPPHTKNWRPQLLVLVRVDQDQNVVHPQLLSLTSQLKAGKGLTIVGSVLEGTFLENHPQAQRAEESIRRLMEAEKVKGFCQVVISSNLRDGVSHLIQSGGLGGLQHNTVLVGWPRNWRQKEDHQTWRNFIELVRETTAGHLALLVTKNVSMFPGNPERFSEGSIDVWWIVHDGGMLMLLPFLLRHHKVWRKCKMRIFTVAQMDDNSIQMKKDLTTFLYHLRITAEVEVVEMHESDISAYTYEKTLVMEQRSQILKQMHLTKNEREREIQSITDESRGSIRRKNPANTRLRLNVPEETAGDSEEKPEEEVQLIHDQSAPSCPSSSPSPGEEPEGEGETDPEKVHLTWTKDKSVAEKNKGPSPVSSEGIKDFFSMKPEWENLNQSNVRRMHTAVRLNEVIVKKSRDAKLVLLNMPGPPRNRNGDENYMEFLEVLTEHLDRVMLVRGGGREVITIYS
# CHT block: human CHT choline transport inhibition | B-score at 10 µM | CHT-expressing cells, membrane potential dye, choline response; active compounds read low | Q9GZV3 | 310,000 compounds, 0.86% hits;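 active = B-score over 3 SD under the library average, and starting fluorescence ratio not unusually high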;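 also: choline stimulus applied at its EC90 after an EC20 pre-addition; B-score computed on integrated fluorescence ratio after choline addition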
# CHT PAM: allosteric activators of human choline transporter CHT; Q9GZV3; CHT-expressing cells, membrane potential dye, choline EC20; active compounds read high; LV-AA mutant CHT in HEK293 cells; B-score at 10 µM; 310,000 compounds, 0.49% hits; AID 488977;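 active = initial fluorescence not abnormally high and integrated response B-score, plate-corrected, over 3 SD above library mean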
# Rad51 HR inh: Rad51 (human) homologous recombination inhibition | inhibition, % at 10 µM | AID 1385 | 200,000 compounds, 0.085% hits | hRad51 DNA strand exchange, fluorescence dequenching;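 active = inhibition above 40% at the single screening dose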;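 also: 0% = DMSO control wells and 100% = blanks with heterologous ssDNA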
#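 Test system: preformed human Rad51 ssDNA filaments. Compound dosing: single dose, 10 µM final compound. Incubation: filaments 15 min 37 °C, then compound 30 min. Technique: FRET fluorescence dequenching, excitation 485 nm, emission 520 nm. Read-out basis: percent inhibition from fluorescence, normalised to plate control and blank means. Benchmarks: plate controls and plate blanks.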
# KCC2 sec1: KCC2 (human) modulation, secondary assay | AID 1713 | normalised thallium flux (F/F0 slope) at 10 µM | HEK293-KCC2, thallium flux, FluoZin2 fluorescence; active compounds read high | 3,700 compounds, 15% hits | shares compounds with Cl transport mod;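 active = thallium flux slope above the same plate's solvent-only control mean plus 3 SD; inconclusive = the two replicate wells disagree; inactive = no significant difference from solvent-only control wells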
# KCC2 bumet counter: bumetanide-insensitive thallium flux in KCC2 cells with ouabain, counter-screen | shares compounds with Cl transport mod | HEK293-KCC2 + bumetanide/ouabain, thallium flux FluoZin2; active compounds read high | normalized thallium flux at 10 µM | 3,700 compounds, 49% hits;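 active = thallium entry rate above the same plate's blocked-transporter control wells by more than 3 SD; inconclusive = the two repeat wells disagree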;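 also: raw slope of fluorescence over initial fluorescence between 10 and 20 s after thallium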
# KCC2 sec2: confirmation of human KCC2 transport modulators; shares compounds with Cl transport mod; HEK293-KCC2, thallium flux FluoZin2 fluorescence; actives lie on both sides; F/F0 rise rate, 10–20 s post-thallium; normalized thallium flux at 10 µM; 3,700 compounds, 23% hits;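 active = thallium flux slope more than 3 SD above or below the plate's solvent-only control mean, mostly below; inconclusive = the two repeat wells disagreed; inactive = no significant shift from solvent-only controls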;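 also: raw slope with 0.1% DMSO as baseline and bumetanide as block control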
# HEK293 Tl flux: acts in parental HEK cells, KCC2 counter-screen. 3,700 compounds, 46% hits. shares compounds with Cl transport mod. HEK293 parental cells, thallium flux FluoZin2, ouabain; baseline-ratio fluorescence slope, 10–20 s after thallium. thallium flux rate (normalised fluorescence) at 10 µM;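 active = thallium flux rate significantly above the same plate's solvent-only control wells, beyond their mean plus 3 SD; inconclusive = the two replicate wells gave conflicting results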
# KCC2 ouabain: modulates human KCC2 on retest with ouabain; 3,700 compounds, 48% hits; raw Tl+ flux slope (below DMSO = inhibition, above = activation) at 10 µM; shares compounds with Cl transport mod; HEK293-KCC2, thallium flux FluoZin2 fluorescence; bidirectional: low = inhibitor, high = activator;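 active = thallium flux slope beyond 3 SD from same-plate DMSO control mean in most replicates, usually higher, sometimes lower; inconclusive = repeat tests gave conflicting results; inactive = no significant difference from controls in most replicates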;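 also: slope of initial-normalized fluorescence between seconds 10 and 20 after thallium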
# HEK counter2: counter-screen for KCC2 modulators: effect in parental HEK293 cells; AID 1718; thallium flux slope at 10 µM; 3,700 compounds, 33% hits; shares compounds with Cl transport mod; thallium flux FluoZin-2 fluorescence slope;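 active = thallium flux slope above the same plate's solvent-control mean plus 3 SD in both duplicate wells; inconclusive = duplicate wells that disagreed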;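 also: run without ouabain in cells lacking the KCC2 cotransporter; slope of fluorescence scaled to its starting value between 10 and 20 s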
# CHT inh conf: human CHT inhibition, confirmatory screen | shares compounds with CHT block | CHT-expressing cells, choline membrane potential dye; LV-to-AA substituted CHT, HEK293 cells | 2,400 compounds, 70% hits | CHT activity remaining % of control (active compounds read low), % at 10 µM;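 active = choline transporter activity left, mean of duplicates at 10 µM, below buffer-only control mean minus 3 SD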;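 also: depolarization triggered by choline at its EC90 following an EC20 pre-addition; 0% = hemicholinium-3 full block and 100% = buffer-only control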
# HEK293 CHT ctr: counter-screen for CHT inhibitors: effect in parental HEK293 cells; AID 493222; membrane potential dye, choline response; active = decrease or increase beyond buffer ±3SD; 2,400 compounds, 4% hits; shares compounds with CHT block; membrane potential ratio readout (active if shifted either direction beyond buffer ±3SD; no single direction) at 10 µM;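 also: parental cells lack the transporter so any hit is non-specific; ratio is peak minus trough fluorescence over baseline after EC90 choline challenge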
# * marks the source's active call; other numbers are inactive results; i = inactive; ? = inconclusive; . = no result given.
SMILES,Cl transport mod,CHT block,CHT PAM,Rad51 HR inh,KCC2 sec1,KCC2 bumet counter,KCC2 sec2,HEK293 Tl flux,KCC2 ouabain,HEK counter2,CHT inh conf,HEK293 CHT ctr
Cc1ccc(N=C(NO)c2cnccc2C(F)(F)F)c(C)c1,.,i,i,.,.,.,.,.,.,.,.,.
CCc1ccc(OCc2n[nH]c(=S)n2Cc2ccccc2)cc1,14.9*,-6.47*,i,5.4,0.00954,0.0358*,0.0302,0.015*,?,0.011*,67.5%*,i
CCCC(=O)Nc1c(-c2cccc(C)c2)c(=O)c2ccccc2n1C,.,i,i,.,.,.,.,.,.,.,.,.
COC(=O)C1(CCSC)NC(c2ccc(O)c(OC)c2)C2C(=O)N(c3ccc(C)cc3)C(=O)C21 (stereo not drawn),-0.0786,i,i,7.3,.,.,.,.,.,.,.,.
CC(=O)C1=C(O)C(=O)N(c2nccs2)C1c1ccccc1 (stereo not drawn),.,i,i,4.1,.,.,.,.,.,.,.,.
O=C(Cc1ccccc1)Nc1cccc(-c2nnc(-c3ccco3)o2)c1,-1.86,i,i,-10.7,0.00522,0.00449,0.0301,0.00676,?,0.0104,.,.
CCOc1ccc(/C=C2\SC(=S)N(NS(=O)(=O)c3ccccc3)C2=O)cc1OC,6.99*,-5.82*,i,.,?,0.028*,0.0335,0.0137*,?,0.0178*,56.1%*,i
O=C(NNC1=C(C(=O)C(F)(F)F)CCC1)c1ccc(Br)cc1,11.3*,-7.47*,i,-2.6,0.00963,0.0243*,0.0311,0.0151*,?,0.0122*,43.1%*,i
O=C(CNS(=O)(=O)c1ccccc1)N1CCc2ccccc2C1,.,i,i,.,.,.,.,.,.,.,.,.
O=C(Cc1ccc(Cl)cc1)NNC(=S)NC(=O)c1cccs1,29.2*,-5.23*,i,-6.4,0.00837,0.0454*,0.0369*,0.0336*,0.0372*,0.0272*,i,i
Cn1c(-c2sccc2OCc2ccc(Cl)cc2Cl)n[nH]c1=S,5.24*,-5.57*,i,2.7,0.00645,0.0134*,0.0261,0.0118*,0.0168,0.012*,i,i
COC(=O)c1ccccc1NC1=C/C(=N\S(=O)(=O)c2ccc(C(=O)O)cc2)c2ccccc2C1=O,.,i,i,.,.,.,.,.,.,.,.,.
O=C(CSc1ccccc1)NN1C(=O)c2ccccc2C1=O,-0.183,i,i,-12.9,.,.,.,.,.,.,.,.
COc1cc(/C=C2/C(=O)c3cccc([N+](=O)[O-])c3C2=O)c(Br)cc1O,-4.67*,-7.2*,i,2.0,0.0106,0.00779,0.0331,0.00652,0.0185,0.0101,43.4%*,i
Cc1ccsc1C(=O)OCc1nc2ccccc2c(=O)[nH]1,.,i,i,-3.5,0.00991,0.00708,0.035,0.00786,0.02,?,.,.
CC(C)c1ccc(NC(=O)COC(=O)CSc2nnc(N)s2)cc1,0.893,i,i,3.8,.,.,.,.,.,.,.,.
Cc1cccn2cc(COc3ccc(-c4ccccc4)cc3)nc12,-0.722,.,.,10.3,.,.,.,.,.,.,.,.
COc1ccccc1OCc1ccc(C(=O)N2N=C(C(F)F)CC2(O)C(F)F)o1 (stereo not drawn),-3.32*,-5.17*,i,.,0.00711,0.00568,0.0254*,0.00669,0.0132*,?,i,i
Fc1ccccc1NC(=S)NNc1ncc(C(F)(F)F)cc1Cl,6.91*,-8.13*,i,.,0.00784,0.0522*,0.0302,0.0112*,?,0.0105*,60.2%*,i
Cc1[nH]n2c(=O)cc(C(C)C)nc2c1-c1ccccc1,6.66*,-5.17*,i,.,?,0.0153*,?,?,?,0.0107,i,i
C/C(=N\NC(=O)c1ccccc1O)C1C(=O)c2ccccc2C1=O,-3.84*,-5.03*,i,-3.2,0.00688,0.00548,0.0291,?,0.0151*,0.00896,31.4%*,i
CC[C@H](CO)Nc1nc(Nc2cccc(Cl)c2)c2ncn(C(C)C)c2n1,-2.62*,-8.96*,i,-2.8,0.0168,0.00469,?,0.00708,0.0146,0.0105,48.1%*,i
O=C(NCc1nc(-c2ccccc2)cs1)c1ccccc1,-4.27*,-6.52*,i,.,0.00682,?,0.0219*,0.0076,?,0.0115,71.3%*,i
O=C1C=C(O)CC(c2ccc(Cl)c(Cl)c2)C1 (stereo not drawn),-2.51,i,i,4.3,.,.,.,.,.,.,.,.
Cc1onc(-c2ccccc2)c1C(=O)N1CCCC(C(F)(F)F)C1 (stereo not drawn),.,i,i,.,.,.,.,.,.,.,.,.
CCOC(=O)c1c(NC(=O)COC(=O)CCOc2ccc(C)cc2)sc(C(=O)N(C)C)c1C,.,i,i,.,.,.,.,.,.,.,.,.
O=C(NCc1cccnc1)C(=O)Nc1nccs1,0.762,i,i,-6.8,.,.,.,.,.,.,.,.
CCOc1ccc(/C=C2\SC(=S)N(NS(=O)(=O)c3ccc(C)cc3)C2=O)cc1OC,24*,-6.1*,i,-5.8,0.00655,0.0392*,0.029,0.0212*,?,0.0141*,60.0%*,i
CCCOc1ccc(C(=O)NC(=S)NNC(=O)c2c(-c3ccccc3)noc2C)cc1,62.1*,-11.9*,i,18.6,0.0215*,0.0645*,?,0.0446*,0.0398*,0.0402*,56.3%*,i
